{"data": "Published values from different studies", "mode": "inhibitor", "CHEK2": "Serine/threonine-protein kinase Chk2 (CHEK2, Homo sapiens, UniProt O96017)", "note": "Each line is one published result; the experiments were not run side by side."}
{"SMILES": "COc1cc2ncnc(Nc3ccc(Oc4ccccc4)c(C)c3C)c2cc1OC", "target": "CHEK2", "test": "enzyme activity", "conditions": "1 µM", "inhibition [%]": 36}
{"SMILES": "CN(c1ncccc1CNc1nc(Nc2ccc3c(c2)CC(=O)N3)ncc1C(F)(F)F)S(C)(=O)=O", "target": "CHEK2", "test": "enzyme activity", "conditions": "1 µM", "inhibition [%]": 33.1}
{"SMILES": "Cc1ccc(Nc2nccc(N(C)c3ccc4c(C)n(C)nc4c3)n2)cc1S(N)(=O)=O", "target": "Serine/threonine-protein kinase Chk2 (CHEK2, Homo sapiens, UniProt O96017, I157T)", "test": "enzyme activity", "conditions": "10 µM", "inhibition [%]": 30}
{"SMILES": "Cc1ncc([N+](=O)[O-])n1C(=NO)c1ccccc1C(F)(F)F", "target": "CHEK2", "test": "enzyme activity", "conditions": "10 µM", "inhibition [%]": 17.1}
{"SMILES": "CN(C)C1CCN(CC#Cc2nn(C3CCCC3)c3nc(NCc4ccccc4)ncc23)C1 (centres unmarked)", "target": "CHEK2", "test": "enzyme activity, FRET", "conditions": "10 µM", "inhibition [%]": 17}
{"SMILES": "CN1CC(Oc2cnc(C#N)cc2-c2ccn3nc(NC(=O)C4CC4)cc3c2)C1", "target": "CHEK2", "test": "enzyme activity", "conditions": "1 µM", "inhibition [%]": 0}
{"SMILES": "CSc1nc(C)c(-c2ccnc(Nc3ccc(N4CCOCC4)cc3)c2)[nH]1", "target": "CHEK2", "test": "enzyme activity", "conditions": "10 µM", "inhibition [%]": -5.4}
{"SMILES": "CNc1cccc2cc(C(=O)Nc3ccc(C(=O)O)cc3)c(=O)[nH]c12", "target": "CHEK2", "test": "enzyme activity", "conditions": "10 µM", "inhibition [%]": 15}
{"SMILES": "CCN1CCN(Cc2ccc(NC(=O)c3ccc(C)c(Oc4ccnc5[nH]ccc45)c3)cc2C(F)(F)F)CC1", "target": "CHEK2", "test": "target engagement in cells, chemoproteomics", "test system": "A-375", "conditions": "0.5 µM", "inhibition [%]": -16.3}
{"SMILES": "COc1cc2ncnc(Nc3ccc(Oc4ccccc4)cc3C)c2cc1OC", "target": "CHEK2", "test": "enzyme activity", "conditions": "1 µM", "inhibition [%]": 83}
{"SMILES": "CCOc1cc(-c2nncn2C)ccc1Nc1ncc2cc(C)nc(NCC(C)(C)C)c2n1", "target": "CHEK2", "test": "enzyme activity, FRET", "conditions": "1 µM", "inhibition [%]": "< 15"}
{"SMILES": "CNC(=O)c1cc(Oc2ccc(NC(=O)Nc3ccc(Cl)c(C(F)(F)F)c3)cc2)ccn1", "target": "CHEK2", "test": "enzyme activity", "conditions": "0.3 µM", "inhibition [%]": -5}
{"SMILES": "CNc1cc(Oc2cc(C(=O)Nc3cc(N4CCN(C)CC4)cc(C(F)(F)F)c3)ccc2C)ncn1", "target": "CHEK2", "test": "target engagement in cells, chemoproteomics", "test system": "Huh-7", "conditions": "1 µM", "inhibition [%]": -100}
{"SMILES": "CCCS(=O)(=O)Nc1ccc(F)c(C(=O)c2c[nH]c3ncc(-c4ccc(Cl)cc4)cc23)c1F", "target": "CHEK2", "test": "enzyme activity", "conditions": "1 µM", "inhibition [%]": "< 10"}
